Screening results (PubChem BioAssay)
The list is not random: actives were taken first. Their share in the collection is about 3.9%.
SR-BI uptake up: activators of SR-BI mediated HDL lipid uptake; hit rate 0.096% among 320,000; activation, % at 12.5 µM; CHO ldlA[mSR-BI] cells, DiI-HDL uptake fluorescence, 3 h; 100 = double the neutral-control signal;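 active = mean replicate activation of at least 60% and every replicate at or above 60%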;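 note: 0% = median plate neutral-control signal and 100% = twice that signal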
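System: LDL receptor-deficient CHO ldlA cells overexpressing murine SR-BI | Timing: 3 h uptake period with compound, 37 °C | Medium: HEPES-buffered (25 mM, pH 7.4) F12 plus 0.5% BSA | Dosing: Single-point compound dose | Signal: Bottom-read fluorescence, 550/595 nm | Read-out: Retained DiI signal reflecting DiI-HDL uptake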
FXN GAA850 act: frataxin GAA850 promoter activation | HEK293 lucGAA850 FXN promoter luciferase reporter, 24 h; percent of 10 µM SAHA response | activation, % at 6 µM | hit rate 0.56% among 360,000 | AID 540364;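 active = activation above the average of all compounds screened plus 3 SD, cutoff fixed separately per campaign, cut at about 7.5% in these data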;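 note: 0% = DMSO wells and 100% = 10 µM SAHA wells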
HIF act: HIF pathway transcriptional activation; AID 1910; activation, % at 7.5 µM (by protocol); hit rate 0.32% among 300,000; U2OS HRE-luciferase reporter, luminescence; normalized: DMSO 0%, desferrioxamine 100%;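 active = mean activation of at least 10% of the iron chelator positive control signal, with at least half of replicates also reaching 10%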
ABCB6 inh MLPCN: inhibitors of human ABC transporter ABCB6; Q9NP58; hit rate 0.19% among 360,000; fluorescence ratio to DMSO, % at 10 µM; K562-ABCB6 porphyrin accumulation, flow cytometry, 1 h; active compounds read low;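 active = fluorescence ratio to DMSO below 75%, the collection mean minus 3 SD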;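 note: signal is porphyrin accumulated inside mitochondria; 100% equals median channel fluorescence of DMSO control wells; lower ratio means ABCB6 inhibition with less porphyrin fluorescence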
AHR activator: human AHR activation; hit rate 2.5% among 320,000; P35869; activation, % at 5 µM; AHR-responsive luciferase reporter cells, luminescence; in the data active = activation above about 47%;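 note: 0% = vehicle wells and 100% = reference agonist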
SR-BI HDL uptake: mouse SR-BI HDL lipid transfer inhibition; Q61009; ldlA[mSR-BI] CHO cells, DiI-HDL uptake fluorescence, 3 h; inhibition, % at 12.5 µM; hit rate 0.96% among 320,000; AID 488896;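 active = mean replicate inhibition of at least 70% and a set share of replicates each scoring 70 or more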;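 note: 0% = median of neutral control wells and 100% = median of positive control wells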
Target sequence (Q61009 whole entry, looked up): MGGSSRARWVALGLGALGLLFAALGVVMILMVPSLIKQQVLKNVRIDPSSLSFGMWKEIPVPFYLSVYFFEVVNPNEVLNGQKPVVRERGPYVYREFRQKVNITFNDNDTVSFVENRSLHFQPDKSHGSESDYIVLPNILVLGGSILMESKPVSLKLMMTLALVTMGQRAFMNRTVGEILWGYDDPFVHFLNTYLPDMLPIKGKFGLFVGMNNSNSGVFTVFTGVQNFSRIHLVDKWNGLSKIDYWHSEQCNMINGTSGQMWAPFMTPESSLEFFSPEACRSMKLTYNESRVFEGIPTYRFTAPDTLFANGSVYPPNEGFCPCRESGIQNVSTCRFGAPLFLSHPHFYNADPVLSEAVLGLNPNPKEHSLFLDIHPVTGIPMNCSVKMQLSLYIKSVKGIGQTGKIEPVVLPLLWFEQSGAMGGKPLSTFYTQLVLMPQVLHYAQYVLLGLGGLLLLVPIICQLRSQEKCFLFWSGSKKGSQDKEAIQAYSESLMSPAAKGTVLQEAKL
An asterisk follows results filed as active.

What do the screens show for `CCCNc1nc(N)nc(-c2cc(Cl)ccc2OC)n1`?
SR-BI uptake up: 5.4; FXN GAA850 act: 2.0; HIF act: -0.6; ABCB6 inh MLPCN: 101.0; AHR activator: 11.2; SR-BI HDL uptake: -5.4

What do the screens show for `Cc1cc2n(n1)SC(Nc1cc(Cl)ccc1Cl)N2` (configuration not stated)?
SR-BI uptake up: -6.2; FXN GAA850 act: 0.3; HIF act: 0.8; ABCB6 inh MLPCN: 91.0; AHR activator: 62.9*; SR-BI HDL uptake: 6.2

How did CCN1C(=O)/C(=C2/Sc3ccccc3N2CC)S/C1=N\c1ncn[nH]1 do in these assays?
SR-BI uptake up: -73.7; FXN GAA850 act: 1.6; HIF act: -1.3; ABCB6 inh MLPCN: 107.0; AHR activator: 7.1; SR-BI HDL uptake: 73.7*

How did O=C1C=CC(=O)c2c(O)c(N3CCN(CCO)CC3)c(Cl)c(O)c21 do in these assays?
SR-BI uptake up: -34.7; FXN GAA850 act: 1.4; ABCB6 inh MLPCN: 104.0; SR-BI HDL uptake: 34.7

How did COC(=O)c1cc(C(=O)NCC2CCCCC2)cc([N+](=O)[O-])c1 do in these assays?
SR-BI uptake up: -25.8; FXN GAA850 act: -1.1; HIF act: -0.8; ABCB6 inh MLPCN: 89.0; AHR activator: -2.1; SR-BI HDL uptake: 25.8

What do the screens show for `CC(=O)Nc1ccc(Nc2nc(C)c([N+](=O)[O-])c(Nc3ccc(NC(C)=O)cc3)n2)cc1`?
SR-BI uptake up: 9.6; FXN GAA850 act: 0.2; HIF act: 468.7*; ABCB6 inh MLPCN: 98.0; AHR activator: 9.1; SR-BI HDL uptake: -9.6

How did CC(=NNC(=O)c1cccc(S(=O)(=O)N2CCCC2)c1)c1ccccc1 do in these assays?
SR-BI uptake up: -17.5; FXN GAA850 act: -1.9; ABCB6 inh MLPCN: 94.0; AHR activator: 1.1; SR-BI HDL uptake: 17.5

Results for CCOc1ccc(OCc2ccc(C(=O)NCc3cccnc3)o2)cc1 ?
SR-BI uptake up: -7.8; FXN GAA850 act: -1.8; HIF act: 0.0; ABCB6 inh MLPCN: 94.0; AHR activator: 18.1; SR-BI HDL uptake: 7.8

What do the screens show for `Cc1ccc(CNC(=O)Cn2nnc(C(=O)Nc3cc(C)ccc3C)c2N)cc1`?
SR-BI uptake up: 5.2; FXN GAA850 act: 0.6; HIF act: -1.2; ABCB6 inh MLPCN: 83.0; AHR activator: 8.2; SR-BI HDL uptake: -5.2

Results for COc1ccc(OC)c2sc(NC(=O)c3ccc(Br)s3)nc12 ?
SR-BI uptake up: 13.1; FXN GAA850 act: -1.2; HIF act: -0.1; ABCB6 inh MLPCN: 95.0; AHR activator: 24.6; SR-BI HDL uptake: -13.1

Results for Cc1ccc(C(=O)OCC(=O)Nc2nc(-c3ccccc3)cs2)cc1NC(=O)c1ccco1 ?
SR-BI uptake up: -83.5; FXN GAA850 act: 0.3; HIF act: 0.5; ABCB6 inh MLPCN: 92.0; AHR activator: 4.2; SR-BI HDL uptake: 83.5*

How did CN1CCN(Cc2nc3ccccc3c(=O)n2Cc2nc(-c3ccccc3F)cs2)CC1 do in these assays?
SR-BI uptake up: 26.3; FXN GAA850 act: -8.0; HIF act: 19.9*; ABCB6 inh MLPCN: 100.0; AHR activator: 2.6; SR-BI HDL uptake: -26.3

How did CN1CCc2c(sc(/N=C/c3c[nH]c4ccccc34)c2C(N)=O)C1 do in these assays?
FXN GAA850 act: -0.1; HIF act: 0.6; ABCB6 inh MLPCN: 105.0; AHR activator: 75.9*

What do the screens show for `CC(=O)c1cccc(NC(=S)NCCc2ccc(Cl)cc2)c1`?
SR-BI uptake up: -76.2; FXN GAA850 act: 2.7; HIF act: 0.9; ABCB6 inh MLPCN: 94.0; AHR activator: 21.4; SR-BI HDL uptake: 76.2*

How did COc1ccc(O)c(/C=N/Nc2nc3ccccc3[nH]2)c1 do in these assays?
SR-BI uptake up: 12.7; FXN GAA850 act: 0.8; HIF act: 0.9; ABCB6 inh MLPCN: 92.0; AHR activator: 24.0; SR-BI HDL uptake: -12.7

Results for O=C(Nc1cccc(Cl)c1Cl)c1ccc(-c2ccccc2)cc1 ?
SR-BI uptake up: 4.3; FXN GAA850 act: 4.5; HIF act: 2.8; ABCB6 inh MLPCN: 99.0; AHR activator: 65.3*; SR-BI HDL uptake: -4.3

Results for COc1ccc(-c2cc(-c3ccc(Br)cc3)nc3ncnn23)cc1OC ?
SR-BI uptake up: -42.9; FXN GAA850 act: -0.1; HIF act: -0.2; ABCB6 inh MLPCN: 148.0; AHR activator: 53.9*; SR-BI HDL uptake: 42.9

How did COc1ccc(NC(=O)CSc2nnc(CNC(=O)c3cccs3)o2)c(OC)c1 do in these assays?
SR-BI uptake up: 23.7; FXN GAA850 act: 3.5; HIF act: 0.0; ABCB6 inh MLPCN: 97.0; AHR activator: 0.6; SR-BI HDL uptake: -23.7

How did O=C(CSc1cc(Cl)ccc1Cl)NC1CCCc2ccccc21 (configuration not stated) do in these assays?
SR-BI uptake up: -41.2; FXN GAA850 act: 0.1; HIF act: 0.1; ABCB6 inh MLPCN: 97.0; AHR activator: 5.3; SR-BI HDL uptake: 41.2

What do the screens show for `COCCn1c(SCC(=O)Nc2ccc(C(N)=O)cc2)nc2c([nH]c3ccccc32)c1=O`?
SR-BI uptake up: 20.9; FXN GAA850 act: 0.9; HIF act: -0.3; ABCB6 inh MLPCN: 96.0; AHR activator: 51.8*; SR-BI HDL uptake: -20.9

What do the screens show for `CC(=O)N(Cc1ccc(F)cc1)Cc1nc2ccccc2c(=O)[nH]1`?
SR-BI uptake up: 18.5; FXN GAA850 act: -0.3; HIF act: -0.2; ABCB6 inh MLPCN: 102.0; AHR activator: 3.0; SR-BI HDL uptake: -18.5

How did Cc1nn2c(-c3ccccc3)nnc2c2ccccc12 do in these assays?
SR-BI uptake up: -20.0; FXN GAA850 act: 5.5; ABCB6 inh MLPCN: 102.0; AHR activator: 36.6; SR-BI HDL uptake: 20.0

Results for COc1ccc(N2CCN(C(CNC(=O)C(=O)NC3CC3)c3ccco3)CC2)cc1 (configuration not stated) ?
SR-BI uptake up: -1.4; FXN GAA850 act: 2.1; HIF act: 0.0; ABCB6 inh MLPCN: 93.0; AHR activator: 1.2; SR-BI HDL uptake: 1.4

What do the screens show for `CCOc1ccccc1CNC(=O)c1nn(C)c2c1CS(=O)(=O)c1ccccc1-2`?
SR-BI uptake up: -88.2; FXN GAA850 act: -0.2; HIF act: -0.8; ABCB6 inh MLPCN: 95.0; AHR activator: 15.2; SR-BI HDL uptake: 88.2*

What do the screens show for `CCCCNc1nnc(SCC(=O)c2c[nH]c3ccccc23)s1`?
SR-BI uptake up: 11.0; FXN GAA850 act: -0.1; HIF act: 0.3; ABCB6 inh MLPCN: 107.0; AHR activator: 57.4*; SR-BI HDL uptake: -11.0

What do the screens show for `CCNC(=S)N(CCc1c(C)[nH]c2ccc(Cl)cc12)Cc1ccco1`?
SR-BI uptake up: -55.5; FXN GAA850 act: 0.9; HIF act: -7.2; ABCB6 inh MLPCN: 96.0; AHR activator: 47.0*; SR-BI HDL uptake: 55.5

Results for Clc1cccc(-c2noc3ncnc(Nc4ccc5c(c4)OCO5)c23)c1 ?
SR-BI uptake up: -11.4; FXN GAA850 act: 0.0; HIF act: -0.8; ABCB6 inh MLPCN: 97.0; AHR activator: 55.2*; SR-BI HDL uptake: 11.4
